From ChEMBL document CHEMBL1137710, “Synthesis and in vitro antitumor activity of new quinoxaline derivatives” (2009)

What was measured:
Assay type in all cases: functional
[1] = tested on: A498; test: Growth inhibition of human A498 cells after 48 hrs by sulforhodamine B assay; details: A498, 48 h; for CC50: read-out: pLC50 (the source's name) (converted); for TGI: read-out: pTGI (converted)
Outline: (§1)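 NCI 60-human-tumor-cell-line panel, with compounds tested over a 5-log dose range. Values are taken from dose-response curves as log10 molar concentrations: GI50 is 50% net growth inhibition, TGI is total growth inhibition, and LC50 is 50% net cell death.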

[2] = tested on: T47D; test: Growth inhibition of human T47D cells after 48 hrs by sulforhodamine B assay; details: for CC50: read-out: pLC50 (the source's name) (converted); for TGI: read-out: pTGI (converted)
Outline: (§2)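 Run in the NCI 60-human-tumour-cell-line panel, tested over a 5-log dose range. Dose–response curves gave three values per cell line, each as a log10 molar concentration: GI50 (50% inhibition of net cell growth), TGI (total inhibition of net growth) and LC50 (50% net cell death). The mean graph midpoint is the arithmetic mean over all lines, with insensitive lines entered at the highest concentration tested.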

[3] = tested on: OVCAR-3; test: Growth inhibition of human OVCAR-3 cells after 48 hrs by sulforhodamine B assay; details: OVCAR-3, 48 h; for CC50: read-out: pLC50 (the source's name) (converted); for TGI: read-out: pTGI (converted); outline: as §1
[4] = tested on: NCI-H226; test: Growth inhibition of human NCI-H226 cells after 48 hrs by sulforhodamine B assay; details: NCI-H226, 48 h; for TGI: read-out: pTGI (converted); outline: as §1
[5] = tested on: SK-MEL-2; test: Growth inhibition of human SK-MEL-2 cells after 48 hrs by sulforhodamine B assay; details: SK-MEL-2, 48 h; for CC50: read-out: pLC50 (the source's name) (converted); for TGI: read-out: pTGI (converted); outline: as §1
[6] = tested on: UO-31; test: Growth inhibition of human UO31 cells after 48 hrs by sulforhodamine B assay; details: UO-31, 48 h; for CC50: read-out: pLC50 (the source's name) (converted); for TGI: read-out: pTGI (converted); outline: as §2
[7] = tested on: HOP-62; test: Growth inhibition of human HOP62 cells after 48 hrs by sulforhodamine B assay; details: HOP-62, 48 h; for TGI: read-out: pTGI (converted); outline: as §1
[8] = tested on: MCF7; test: Growth inhibition of human MCF7 cells after 48 hrs by sulforhodamine B assay; details: MCF7, 48 h; for CC50: read-out: pLC50 (the source's name) (converted); for TGI: read-out: pTGI (converted); outline: as §1
[9] = tested on: SK-OV-3; test: Growth inhibition of human SKOV3 cells after 48 hrs by sulforhodamine B assay; details: SK-OV-3, 48 h; for CC50: read-out: pLC50 (the source's name) (converted); for TGI: read-out: pTGI (converted); outline: as §1
[10] = tested on: HCT-15; test: Growth inhibition of human HCT15 cells after 48 hrs by sulforhodamine B assay; details: HCT-15, 48 h; for TGI: read-out: pTGI (converted); outline: as §1
[11] = tested on: SF-268; test: Anticancer activity against human SF268 cells assessed as cell growth at 100 uM after 48 hrs by sulforhodamine B assay; details: SF-268, 48 h, read-out: Activity
[12] = tested on: Malme-3M; test: Growth inhibition of human MALME-3M cells after 48 hrs by sulforhodamine B assay; details: for CC50: read-out: pLC50 (the source's name) (converted); for TGI: read-out: pTGI (converted); outline: as §1
[13] = tested on: HT-29; test: Growth inhibition of human HT-29 cells after 48 hrs by sulforhodamine B assay; details: HT-29, 48 h; for TGI: read-out: pTGI (converted); outline: as §1
[14] = tested on: SNB-75; test: Growth inhibition of human SNB75 cells after 48 hrs by sulforhodamine B assay; details: SNB-75, 48 h; for TGI: read-out: pTGI (converted); outline: as §2
[15] = tested on: UACC-62; test: Growth inhibition of human UACC62 cells after 48 hrs by sulforhodamine B assay; details: UACC-62, 48 h; for CC50: read-out: pLC50 (the source's name) (converted); for TGI: read-out: pTGI (converted); outline: as §2
[16] = Growth inhibition of human […] cells after 48 hrs by sulforhodamine B assay; details: for TGI: read-out: pTGI (converted); outline: as §1
[17] = tested on: NCI-H460; test: Growth inhibition of human NCI-H460 cells after 48 hrs by sulforhodamine B assay; details: NCI-H460, 48 h; for TGI: read-out: pTGI (converted); outline: as §1
[18] = tested on: ACHN; test: Growth inhibition of human ACHN cells after 48 hrs by sulforhodamine B assay; details: for TGI: read-out: pTGI (converted)
[19] = tested on: NCI-H23; test: Growth inhibition of human NCI-H23 cells after 48 hrs by sulforhodamine B assay; details: NCI-H23, 48 h; for TGI: read-out: pTGI (converted); outline: as §1
[20] = tested on: BT-549; test: Growth inhibition of human BT549 cells after 48 hrs by sulforhodamine B assay; details: BT-549, 48 h; for CC50: read-out: pLC50 (the source's name) (converted); for TGI: read-out: pTGI (converted); outline: as §1
[21] = tested on: HOP-92; test: Growth inhibition of human HOP92 cells after 48 hrs by sulforhodamine B assay; details: HOP-92, 48 h; for TGI: read-out: pTGI (converted); outline: as §1
[22] = tested on: SR; test: Growth inhibition of human SR cells after 48 hrs by sulforhodamine B assay; details: for TGI: read-out: pTGI (converted); outline: as §2
[23] = tested on: UACC-257; test: Growth inhibition of human UACC257 cells after 48 hrs by sulforhodamine B assay; details: UACC-257, 48 h; for CC50: read-out: pLC50 (the source's name) (converted); for TGI: read-out: pTGI (converted); outline: as §2
[24] = tested on: CCRF-CEM; test: Growth inhibition of human CCRF-CEM cells after 48 hrs by sulforhodamine B assay; details: for TGI: read-out: pTGI (converted); outline: as §1
[25] = tested on: SNB-19; test: Growth inhibition of human SNB19 cells after 48 hrs by sulforhodamine B assay; details: SNB-19, 48 h; for TGI: read-out: pTGI (converted); outline: as §2
[26] = tested on: EKVX; test: Growth inhibition of human EKVX cells after 48 hrs by sulforhodamine B assay; details: for TGI: read-out: pTGI (converted); outline: as §1
[27] = tested on: HL-60(TB); test: Growth inhibition of human HL-60(TB) cells after 48 hrs by sulforhodamine B assay; details: HL-60, 48 h; for TGI: read-out: pTGI (converted)
Outline: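 Tested only on compounds active in a three-line prescreen, in the NCI 60-human-tumour-cell-line panel over a 5-log dose range. Values come from dose–response curves as log10 molar GI50, the concentration inhibiting 50% net cell growth. Log10 TGI (total growth inhibition) and log10 LC50 (50% net cell death) were derived too. Mean graph midpoints include insensitive lines at the highest concentration tested.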

[28] = tested on: KM12; test: Growth inhibition of human KM12 cells after 48 hrs by sulforhodamine B assay; details: KM12, 48 h; for TGI: read-out: pTGI (converted); outline: as §1

COc1ccc(CNc2nc3cc(N)cc(N)c3nc2-c2ccccc2)cc1
GI50 [1]: > 100 µM | CC50 [1]: > 100 µM | TGI [1]: > 100 µM | GI50 [2]: 2.82 µM | CC50 [2]: 72.4 µM | TGI [2]: 11 µM | GI50 [3]: 2.24 µM | CC50 [3]: 38.9 µM | TGI [3]: 7.76 µM | GI50 [4]: 20.4 µM | LC50 [4]: > 100 µM | TGI [4]: 70.8 µM | GI50 [5]: 14.8 µM | CC50 [5]: 57.5 µM | TGI [5]: 28.8 µM | GI50 [6]: 11.5 µM | CC50 [6]: 72.4 µM | TGI [6]: 28.8 µM | GI50 [7]: 17.4 µM | LC50 [7]: 69.2 µM | TGI [7]: 34.7 µM | GI50 [8]: 13.2 µM | CC50 [8]: 53.7 µM | TGI [8]: 26.3 µM | CC50 [9]: > 100 µM | TGI [9]: 57.5 µM | GI50 [10]: 15.8 µM | LC50 [10]: 75.9 µM | TGI [10]: 34.7 µM | growth at 100 µM [11]: 0% | GI50 [12]: 10.7 µM | CC50 [12]: 47.9 µM | TGI [12]: 22.4 µM | GI50 [13]: 24.5 µM | LC50 [13]: > 100 µM | TGI [13]: 60.3 µM | LC50 [14]: 72.4 µM | TGI [14]: 30.2 µM | GI50 [15]: 14.8 µM | CC50 [15]: 58.9 µM | TGI [15]: 29.5 µM | GI50 [16]: 4.17 µM | LC50 [16]: > 100 µM | TGI [16]: 15.8 µM | GI50 [17]: 20.4 µM | LC50 (50% net cell kill) [17]: > 100 µM | TGI [17]: 47.9 µM | GI50 [18]: 14.8 µM | CC50 ([18]; read-out: pLC50 (the source's name) (converted)): 75.9 µM | TGI [18]: 33.9 µM | GI50 [19]: 17 µM | LC50 (50% net cell kill concentration) [19]: 70.8 µM | TGI [19]: 34.7 µM | GI50 [20]: 6.46 µM | CC50 [20]: > 100 µM | TGI [20]: 30.9 µM | GI50 [21]: 12.9 µM | LC50 (50% net cell death) [21]: > 100 µM | TGI [21]: 37.2 µM | GI50 [22]: 4.07 µM | LC50 (concentration giving 50% net cell death) [22]: > 100 µM | TGI [22]: > 100 µM | GI50 [23]: 16.2 µM | CC50 [23]: 56.2 µM | TGI [23]: 30.2 µM | GI50 [24]: 3.39 µM | LC50 [24]: > 100 µM | TGI [24]: 64.6 µM | GI50 [25]: 41.7 µM | LC50 [25]: > 100 µM | TGI [25]: > 100 µM | GI50 [26]: 14.8 µM | LC50 (50% net cell kill) [26]: 53.7 µM | TGI [26]: 28.2 µM | GI50 [27]: 13.5 µM | LC50 [27]: > 100 µM | TGI [27]: 51.3 µM | GI50 [28]: 13.2 µM | LC50 (50% net cell kill) [28]: > 100 µM | TGI [28]: 26.3 µM

COc1cc(OC)cc(Oc2nc3cc(N)cc(N)c3nc2-c2ccccc2)c1
GI50 [1]: > 100 µM | CC50 [1]: > 100 µM | TGI [1]: > 100 µM | GI50 [2]: 2.34 µM | CC50 [2]: 51.3 µM | TGI [2]: 9.12 µM | GI50 [3]: 2.24 µM | CC50 [3]: 55 µM | TGI [3]: 8.71 µM | GI50 [4]: 6.61 µM | TGI [4]: 42.7 µM | GI50 [5]: 2.29 µM | CC50 [5]: 38 µM | TGI [5]: 10.2 µM | GI50 [6]: 11.5 µM | CC50 [6]: 72.4 µM | TGI [6]: 28.8 µM | GI50 [7]: 2.14 µM | TGI [7]: 12.9 µM | GI50 [8]: 1.7 µM | CC50 [8]: 14.5 µM | TGI [8]: 4.57 µM | GI50 [9]: 3.47 µM | CC50 [9]: 69.2 µM | TGI [9]: 16.2 µM | GI50 [10]: 2.04 µM | TGI [10]: 12.3 µM | growth at 100 µM [11]: 1% | GI50 [12]: 0.427 µM | CC50 [12]: 30.2 µM | TGI [12]: 5.13 µM | GI50 [13]: 4.37 µM | TGI [13]: 17.8 µM | GI50 [14]: 0.126 µM | TGI [14]: 2.69 µM | GI50 [15]: 4.07 µM | CC50 [15]: 47.9 µM | TGI [15]: 18.2 µM | GI50 [16]: 2.88 µM | TGI [16]: 8.51 µM | GI50 [17]: 2.95 µM | TGI [17]: 12.6 µM | GI50 [18]: 14.8 µM | TGI [18]: 33.9 µM | GI50 [19]: 1.7 µM | TGI [19]: 12.6 µM | GI50 [20]: 1.48 µM | CC50 [20]: 38 µM | TGI [20]: 6.92 µM | GI50 [21]: 1.35 µM | TGI [21]: 8.91 µM | GI50 [22]: 1.86 µM | TGI [22]: 28.8 µM | GI50 [23]: 2.19 µM | CC50 [23]: 37.2 µM | TGI [23]: 12.3 µM | GI50 [24]: 1.95 µM | TGI [24]: 8.71 µM | GI50 [25]: 2.51 µM | TGI [25]: 12.6 µM | GI50 [26]: 3.8 µM | TGI [26]: 19.5 µM | GI50 [27]: 3.09 µM | TGI [27]: 25.7 µM | GI50 [28]: 1.02 µM | TGI [28]: 6.03 µM
